{"source": "paper PMC4427609", "about": "(Drug Design, Development and Therapy, 2015)", "type_in_all_cases": "in vivo, rat", "key": {"[1]": {"tested_on": "STZ diabetic and nondiabetic rats", "test": "Effect of insulin dose on STZ diabetic and nondiabetic rats", "conditions": "insulin 6 IU/kg subcutaneously, 2 hours, mean ± SEM, n=10"}, "[2]": {"test": "Serum insulin pharmacokinetics in STZ diabetic and nondiabetic rats", "conditions": "insulin 4 IU/kg subcutaneously; result in words"}, "[3]": {"tested_on": "Sprague-Dawley rats", "test": "Histopathology of liver, kidney and pancreas of STZ-induced diabetic rats", "conditions": "hematoxylin and eosin, light microscope", "outline": "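Diabetes was induced in male SD rats with freshly dissolved STZ (0.1 M citrate, pH 4.5), 80 mg/kg ip, two doses over 2 days; diabetic meant fasting glucose >200 mg/dL. Liver, kidney and pancreas from diabetic and nondiabetic rats were taken immediately after sacrifice and fixed in 10% phosphate-buffered formalin. Tissue was paraffin-embedded, cut at 5 μm, H&E-stained and examined by light microscopy.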"}, "[4]": {"tested_on": "Sprague-Dawley rats", "conditions": "third day post STZ, mean ± SEM, n=10; for ALP (alkaline phosphatase) / ALT (alanine aminotransferase) / AST (aspartate aminotransferase) / Albumin / Creatinine / GGT (gamma-glutamyl transferase) / Urea: serum", "outline": "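Male SD rats got blank injections (no STZ), one STZ dose, or two STZ doses over 2 days. STZ was freshly dissolved in 0.1 M citrate buffer pH 4.5 and given at 80 mg/kg ip. On day 3 rats were fasted for 18 h with water ad libitum. They were then staged by glucose: Stage 0 <200, Stage 1 200–450, Stage 2 451–750 mg/dL.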"}, "[5]": {"conditions": "Stage 1 diabetic rats (200–450 mg/dL)"}, "[6]": {"conditions": "Stage 2 diabetic rats (451–750 mg/dL)"}}, "note": "Where two headings read alike, the source gives them in different places.", "data": [{"compound": "insulin: Recombinant human (rh) insulin powder from Biocon, dissolved in Tris buffer (pH 7), injected subcutaneously", "values": [{"measurement": "minimum percentage of glucose level", "setting": "[1]; STZ diabetic rats", "result": "13.4%±1%"}, {"measurement": "minimum percentage of glucose level", "setting": "[1]; nondiabetic rats", "result": "40.7%±4%"}, {"measurement": "AUC of diabetic rats compared to nondiabetic rats", "setting": "[2]", "result": "doubled"}]}, {"compound": "CN(N=O)C(=O)N[C@H]1C(O)O[C@H](CO)[C@@H](O)[C@@H]1O", "note": "(mixture of isomers) [STZ, streptozotocin]", "values": [{"measurement": "Histology of kidney sections", "setting": "[3]", "result": "tubular atrophy and increased vacuolization of renal tubular epithelial cells"}, {"measurement": "Histology of liver sections", "setting": "[3]", "result": "clear diffused hepatic steatosis"}, {"measurement": "Glucose (heart)", "setting": "[4]; [5]", "result": "439 ± 20.9", "unit": "mg/dL"}, {"measurement": "Glucose (heart)", "setting": "[4]; [6]", "result": "668 ± 34.5", "unit": "mg/dL"}, {"measurement": "ALP (alkaline phosphatase)", "setting": "[4]; [5]", "result": "247±47.5", "unit": "IU/L"}, {"measurement": "ALT (alanine aminotransferase)", "setting": "[4]; [5]", "result": "88±18.8", "unit": "IU/L"}, {"measurement": "AST (aspartate aminotransferase)", "setting": "[4]; [5]", "result": "131.4±23.1", "unit": "IU/L"}, {"measurement": "Albumin", "setting": "[4]; [5]", "result": "4.5 ± 0.3", "unit": "g/dL"}, {"measurement": "Creatinine", "setting": "[4]; [5]", "result": "1.1 ± 0.3", "unit": "mg/dL"}, {"measurement": "GGT (gamma-glutamyl transferase)", "setting": "[4]; [5]", "result": "3.4±0.8", "unit": "IU/L"}, {"measurement": "Urea", "setting": "[4]; [5]", "result": "70.7 ± 10.2", "unit": "mg/dL"}, {"measurement": "ALP (alkaline phosphatase)", "setting": "[4]; [6]", "result": "322.7±25.5", "unit": "IU/L"}, {"measurement": "ALT (alanine aminotransferase)", "setting": "[4]; [6]", "result": "80.1±8.1", "unit": "IU/L"}, {"measurement": "AST (aspartate aminotransferase)", "setting": "[4]; [6]", "result": "151.8±22.9", "unit": "IU/L"}, {"measurement": "Albumin", "setting": "[4]; [6]", "result": "4.9 ± 0.2", "unit": "g/dL"}, {"measurement": "Creatinine", "setting": "[4]; [6]", "result": "1.6 ± 0.2", "unit": "mg/dL"}, {"measurement": "GGT (gamma-glutamyl transferase)", "setting": "[4]; [6]", "result": "9.5±4.1", "unit": "IU/L"}, {"measurement": "Urea", "setting": "[4]; [6]", "result": "148.8 ± 9.3", "unit": "mg/dL"}]}]}
